The species entered for test [1] is Rattus norvegicus. In words: In vitro histamine release by rat mast cells. To be noted: read-out: ED50 (the source's name).
Test [2] has as its target T1, Gonadotropin-releasing hormone receptor (Rattus norvegicus, UniProt P30969).
T1 sequence (P30969 whole entry): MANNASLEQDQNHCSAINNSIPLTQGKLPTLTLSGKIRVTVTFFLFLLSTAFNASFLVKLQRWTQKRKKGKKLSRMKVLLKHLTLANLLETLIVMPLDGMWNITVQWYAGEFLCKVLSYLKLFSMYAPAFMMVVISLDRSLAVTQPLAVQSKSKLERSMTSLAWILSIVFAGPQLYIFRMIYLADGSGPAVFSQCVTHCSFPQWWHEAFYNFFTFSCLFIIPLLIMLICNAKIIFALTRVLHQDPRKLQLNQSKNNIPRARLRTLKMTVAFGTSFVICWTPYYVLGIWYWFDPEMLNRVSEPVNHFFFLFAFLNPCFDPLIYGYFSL
As to the kind of experiment: In vitro binding affinity of Gonadotropin-releasing hormone antagonist was measured in rat pituitary cell membranes. Set-up: species or system Pituitary gland cell, Membrane. A digest of the protocol: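 Displacement binding on pituitary cell membranes with [DAla6,NMe-Leu7,Pro9-NHEt]GnRH as standard; analogue KD values calculated from potencies relative to that standard derived from displacement data.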

The test system of test [3] is Rattus norvegicus. In words: Potency (1 mg/rat) using anti-ovulatory assay, expressed as rat ovulating/total number of treated rats measured after sc administration; 2/8. Type of test: functional, organism-based.
Test [4] has as its target Gonadotropin-releasing hormone receptor (Rattus norvegicus) (UniProt P30969). As to the kind of experiment: Antagonist potency at GnRH receptor relative to a standard ([Ac-delta3Pro, DFpa2, DTrp3,6]GnRH).
Test [5] has as its system Rattus norvegicus. As to the kind of experiment: Potency (0.5 mg/rat) using anti-ovulatory assay, expressed as rat ovulating/total number of treated rats measured after sc administration; 7/7. The format is functional, organism-based.
For test [6], the system named is Rattus norvegicus. As to the kind of experiment: Potency (1 mg/rat) using anti-ovulatory assay, expressed as rat ovulating/total number of treated rats measured after sc administration; 6/6. Type of test: functional, organism-based.
Test [7] deals with Rattus norvegicus. In words: Potency (2.5 mg/rat) using anti-ovulatory assay, expressed as rat ovulating/total number of treated rats measured after sc administration; 1/8. The format is functional, organism-based.
The subject of test [8] is Rattus norvegicus. As to the kind of experiment: Potency (10 mg/rat) using anti-ovulatory assay, expressed as rat ovulating/total number of treated rats measured after sc administration; 4/4. The format is functional, organism-based.
In test [9] the test system is Rattus norvegicus. In words: Potency (2.5 mg/rat) using anti-ovulatory assay, expressed as rat ovulating/total number of treated rats measured after sc administration; 5/9. Type of test: functional, organism-based.
Test [10] relates to Rattus norvegicus. In words: Potency (5 mg/rat) using anti-ovulatory assay, expressed as rat ovulating/total number of treated rats measured after sc administration; 2/5. The format is functional, organism-based.
The test system of test [11] is Rattus norvegicus. In words: Potency (10 mg/rat) using anti-ovulatory assay, expressed as rat ovulating/total number of treated rats measured after sc administration; 0/6. Type of test: functional, organism-based.
For test [12], the system named is Rattus norvegicus. In words: Potency (2.5 mg/rat) using anti-ovulatory assay, expressed as rat ovulating/total number of treated rats measured after sc administration; 2/9. The format is functional, organism-based.
The test system of test [13] is Rattus norvegicus. As to the kind of experiment: Potency (1 mg/rat) using anti-ovulatory assay, expressed as rat ovulating/total number of treated rats measured after sc administration; 5/8. Type of test: functional, organism-based.
For test [14], the system named is Rattus norvegicus. In words: Potency (2.5 mg/rat) using anti-ovulatory assay, expressed as rat ovulating/total number of treated rats measured after sc administration; 0/8. Type of test: functional, organism-based.
In test [15] the test system is Rattus norvegicus. In words: Potency (2.5 mg/rat) using anti-ovulatory assay, expressed as rat ovulating/total number of treated rats measured after sc administration; 7/9. The format is functional, organism-based.
The test system of test [16] is Rattus norvegicus. In words: Potency (2.5 mg/rat) using anti-ovulatory assay, expressed as rat ovulating/total number of treated rats measured after sc administration; 5/6. Type of test: functional, organism-based.
For test [17], the system named is Rattus norvegicus. In words: Potency (5 mg/rat) using anti-ovulatory assay, expressed as rat ovulating/total number of treated rats measured after sc administration; 1/6. The format is functional, organism-based.
Test [18] deals with Rattus norvegicus. As to the kind of experiment: Potency (5 mg/rat) using anti-ovulatory assay, expressed as rat ovulating/total number of treated rats measured after sc administration; 0/7. Type of test: functional, organism-based.
Test [19] relates to Rattus norvegicus. As to the kind of experiment: Potency (2.5 mg/rat) using anti-ovulatory assay, expressed as rat ovulating/total number of treated rats measured after sc administration; 7/7. Type of test: functional, organism-based.

Converted amounts (≈) assume the structure as drawn. The source made the active and inactive calls. The rule behind the calls is not given here.

Results on ten compounds are retold here after ChEMBL document CHEMBL1125607, “Novel gonadotropin-releasing hormone antagonists: peptides incorporating modified N omega-cyanoguanidino moieties” (J Med Chem, 1991).

The term Kd denotes the concentration at which binding is half-saturated. With `CCCC/N=C(\NC#N)NCCCC[C@@H](NC(=O)[C@H](Cc1c[nH]cn1)NC(=O)[C@@H]1CCC(=O)N1)C(=O)N[C@@H](CO)C(=O)N[C@@H](Cc1ccc(O)cc1)C(=O)N[C@H](CCCN=C(N)N)C(=O)N[C@@H](CC(C)C)C(=O)N[C@@H](CCCCNC(C)C)C(=O)N1CCC[C@H]1C(=O)N[C@H](C)C(N)=O`, the EC50 in the test listed under Rattus norvegicus [1] worked out at 6 µg/mL (≈ 4.36 µM). Also, the Kd in test [2] was 1.2 nM. The outcome in the test with Rattus norvegicus [3] was Active. This compound also came in with a Relative potency in test [4] of 1.4. In addition, the result in the test with Rattus norvegicus [5] was inactive.

As to `CC(C)C[C@H](NC(=O)[C@@H](CCCCNc1n[nH]c(N)n1)NC(=O)[C@H](Cc1ccc(O)cc1)NC(=O)[C@H](CO)NC(=O)[C@H](CCCCNc1n[nH]c(N)n1)NC(=O)[C@H](Cc1c[nH]cn1)NC(=O)[C@@H]1CCC(=O)N1)C(=O)N[C@@H](CCCCNC(C)C)C(=O)N1CCC[C@H]1C(=O)N[C@H](C)C(N)=O`, the result in the test on Rattus norvegicus [6] was inactive. Besides, in the test with Rattus norvegicus [7], the outcome was Active. Also, in [4], the Relative potency is 0.6.

`CC(C)C[C@H](NC(=O)[C@@H](Cc1cccnc1)NC(=O)[C@H](Cc1ccc(O)cc1)NC(=O)[C@H](CO)NC(=O)[C@H](Cc1ccc(Nc2n[nH]c(N)n2)cc1)NC(=O)[C@H](Cc1c[nH]cn1)NC(=O)[C@@H]1CCC(=O)N1)C(=O)N[C@@H](CCCCNC(C)C)C(=O)N1CCC[C@H]1C(=O)N[C@H](C)C(N)=O`: in the test with Rattus norvegicus [8], the result was inactive. The compound further displayed a Relative potency in [4] of 0.06.

On to `CCCC/N=C(\NC#N)NCCCC[C@H](NC(=O)[C@H](Cc1c[nH]cn1)NC(=O)[C@@H]1CCC(=O)N1)C(=O)N[C@@H](CO)C(=O)N[C@@H](Cc1ccc(O)cc1)C(=O)N[C@H](CCCCN/C(=N/CCCC)NC#N)C(=O)N[C@@H](CC(C)C)C(=O)N[C@@H](CCCCNC(C)C)C(=O)N1CCC[C@H]1C(=O)N[C@H](C)C(N)=O`, for which the Activity entry in the test with Rattus norvegicus [9] was “Weak activity”. In addition, the Relative potency in test [4] came to 1.4.

As to `CC(C)C[C@H](NC(=O)[C@@H](CCCN=C(N)N)NC(=O)[C@H](Cc1ccc(O)cc1)NC(=O)[C@H](CO)NC(=O)[C@@H](CCCCNc1n[nH]c(N)n1)NC(=O)[C@H](Cc1c[nH]cn1)NC(=O)[C@@H]1CCC(=O)N1)C(=O)N[C@@H](CCCCNC(C)C)C(=O)N1CCC[C@H]1C(=O)N[C@H](C)C(N)=O`, the EC50 in the test listed under Rattus norvegicus [1] turned out to be 9.5 µg/mL (≈ 7.12 µM). Also, the Activity entry in the test on Rattus norvegicus [10] was “Weak activity”. For the same compound, the Relative potency in [4] worked out at 0.3. In the test with Rattus norvegicus [11], the outcome was Active.

Compound `CC(C)C[C@H](NC(=O)[C@@H](CCC/N=C(\NC#N)NCc1ccccn1)NC(=O)[C@H](CCC/N=C(\NC#N)NCc1ccccn1)NC(=O)[C@H](CO)NC(=O)[C@H](Cc1c[nH]c2ccccc12)NC(=O)[C@H](Cc1c[nH]cn1)NC(=O)[C@@H]1CCC(=O)N1)C(=O)N[C@@H](CCCCNC(C)C)C(=O)N1CCC[C@H]1C(=O)N[C@H](C)C(N)=O` displayed a Kd in test [2] of 0.41 nM. In addition, the outcome in the test on Rattus norvegicus [12] was Active. Moreover, the Relative potency in test [4] is 0.9.

For the compound `CCCC/N=C(\NC#N)NCCC[C@H](NC(=O)[C@H](CO)NC(=O)[C@H](Cc1c[nH]c2ccccc12)NC(=O)[C@H](Cc1c[nH]cn1)NC(=O)[C@@H]1CCC(=O)N1)C(=O)N[C@H](CCCN/C(=N/CCCC)NC#N)C(=O)N[C@@H](CC(C)C)C(=O)N[C@@H](CCCCNC(C)C)C(=O)N1CCC[C@H]1C(=O)N[C@H](C)C(N)=O`, the affinity in test [2], expressed as Kd, was 2.1 nM. In addition, in the test on Rattus norvegicus [13], the Activity result was “Weak activity”. The result in the test with Rattus norvegicus [14] was Active. The compound further yielded a Relative potency in test [4] of 1.

Regarding `CC(C)C[C@H](NC(=O)[C@@H](CCCC/N=C(\NC#N)NC1CCCCC1)NC(=O)[C@H](CCCC/N=C(\NC#N)NC1CCCCC1)NC(=O)[C@H](CO)NC(=O)[C@H](Cc1c[nH]c2ccccc12)NC(=O)[C@H](Cc1c[nH]cn1)NC(=O)[C@@H]1CCC(=O)N1)C(=O)N[C@@H](CCCCNC(C)C)C(=O)N1CCC[C@H]1C(=O)N[C@H](C)C(N)=O`, the outcome in the test with Rattus norvegicus [15] was inactive. In addition, the Relative potency in test [4] came out at 0.42.

`CCCC/N=C(\NC#N)NCCCC[C@H](NC(=O)[C@H](CC(C)C)NC(=O)[C@@H](CCCN=C(N)N)NC(=O)[C@H](Cc1ccc(O)cc1)NC(=O)[C@H](CO)NC(=O)[C@@H](Cc1cccnc1)NC(=O)[C@H](Cc1c[nH]cn1)NC(=O)[C@@H]1CCC(=O)N1)C(=O)N1CCC[C@H]1C(=O)N[C@H](C)C(N)=O`: in the test filed under Rattus norvegicus [1], the EC50 was found to be 3.5 µg/mL (≈ 2.59 µM). The compound further gave a Kd in [2] (pituitary gland cell) of 1 nM. Also, the Relative potency in [4] amounted to 1.2. Besides, the result in the test on Rattus norvegicus [16] was inactive. Besides, the outcome in the test on Rattus norvegicus [17] was Active.

Compound `CCCC/N=C(/NCCCC[C@H](NC(=O)[C@H](CC(C)C)NC(=O)[C@@H](CCCCNC(=O)c1cccnc1)NC(=O)[C@H](CCCCNC(=O)c1cccnc1)NC(=O)[C@H](CO)NC(=O)[C@H](Cc1c[nH]c2ccccc12)NC(=O)[C@H](Cc1c[nH]cn1)NC(=O)[C@@H]1CCC(=O)N1)C(=O)N1CCC[C@H]1C(=O)N[C@H](C)C(N)=O)NC(N)=O` displayed a Kd in [2] of 0.11 nM. The outcome in the test with Rattus norvegicus [18] was Active. Moreover, the outcome with Rattus norvegicus [19] was inactive.
